According to ChEMBL document CHEMBL2163309, “Discovery of novel 2-aryl-4-benzoyl-imidazole (ABI-III) analogues targeting tubulin polymerization as antiproliferative agents” (J Med Chem, 2012):
Active and inactive are the calls of the source. The rule behind the calls is not given here.

Experiments:
A-375 = assay: Antiproliferative activity against human A375 cells after 48 hrs by SRB assay; assay type: functional, cell-based; conditions: A-375, 48 h
Outline: (§1)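 Run as part of a panel of two human metastatic melanoma lines (A375, WM164) and three human prostate cancer lines (LNCaP, PC-3, Du 145), following previously described methods. Colchicine served as the positive control.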

PC-3 [1] = assay: Antiproliferative activity against human PC3 cells after 48 hrs by SRB assay; assay type: functional, cell-based; conditions: PC-3, 48 h
[2] = Antiproliferative activity against human paclitaxel-resistant PC3-TxR cells after 48 hrs by SRB assay; assay type: functional, cell-based
Bos taurus [3] = species on record: Bos taurus; assay: Inhibition of bovine brain tubulin polymerization at 10 uM measured for every 1 min for 20 mins by spectrophotometer analysis
Outline: (§2)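 Bovine brain tubulin (>97% pure), 0.4 mg per assay, exposed to test compound at 5 or 10 μM in 5% DMSO vehicle, with a DMSO-only control and colchicine 5 μM as positive control. Polymerization followed by absorbance at 340 nm at 37 °C, read every minute for 20 min. Percent inhibition of polymerization taken at 20 min.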

LNCaP = assay: Antiproliferative activity against human LNCAP cells after 48 hrs by SRB assay; assay type: functional, cell-based
DU-145 = assay: Antiproliferative activity against human DU145 cells after 48 hrs by SRB assay; assay type: functional, cell-based; conditions: DU-145, 48 h; outline: as §1
[4] = Antiproliferative activity against human WM164 cells after 48 hrs by SRB assay; assay type: functional, cell-based; conditions: WM164, 48 h
PC-3 [5] = assay: Resistance index, ratio of IC50 for human paclitaxel-resistant PC3-TxR cells to IC50 for human PC3 cells
Bos taurus [6] = species on record: Bos taurus; assay: Inhibition of bovine brain tubulin polymerization measured for every 1 min for 20 mins by spectrophotometer analysis; outline: as §2
Bos taurus [7] = species on record: Bos taurus; assay: Inhibition of bovine brain tubulin polymerization at 5 uM measured for every 1 min for 20 mins by spectrophotometer analysis; outline: as §2
Homo sapiens = species on record: Homo sapiens; conditions: 10 to 1000 nM

Compound	IC50 (A-375) [nM]	IC50 (PC-3 [1]) [nM]	IC50 [2] [nM]	inhibition (Bos taurus [3])	IC50 (LNCaP) [nM]	IC50 (DU-145) [nM]	IC50 [4] [nM]	Ratio IC50 (PC-3 [5])	inhibition (Bos taurus [6])	inhibition (Bos taurus [7])	inhibition (Homo sapiens)
COc1cc(C(=O)c2c[nH]c(-c3csc4ccccc34)n2)cc(OC)c1OC	41	20.8	98.6	30%	29.1	51.2	45.7	0.9	Dose-dependent effect	inactive	–
COc1cc2c(c(OC)c1OC)-c1ccc(OC)c(=O)cc1[C@@H](NC(C)=O)CC2 [COLCHICINE]	20.6	11.5	–	–	16.3	11.2	29	–	–	–	–
CC(=O)O[C@H]1C(=O)[C@@]2(C)[C@H]([C@H](OC(=O)c3ccccc3)[C@]3(O)C[C@H](OC(=O)[C@H](O)[C@@H](NC(=O)c4ccccc4)c4ccccc4)C(C)=C1C3(C)C)[C@]1(OC(C)=O)CO[C@@H]1C[C@@H]2O [PACLITAXEL]	–	0.4	188	–	–	–	–	–	–	–	–
COc1cc(C(=O)c2c[nH]c(-c3cn(S(=O)(=O)c4ccccc4)c4ccccc34)n2)cc(OC)c1OC	414	33.3	27.6	85%	107	189	166	0.9	Dose-dependent effect	67%	–
COc1cc(C(=O)c2c[nH]c(-c3coc4ccccc34)n2)cc(OC)c1OC	53.4	33.3	42.8	60%	14.1	45	73.6	1	Dose-dependent effect	30%	–
COc1cc(C(=O)c2cn(C)c(-c3cn(C)c4ccccc34)n2)cc(OC)c1OC	18.8	20.8	22.4	80%	35.9	76.5	24.2	1.1	Dose-dependent effect	65%	–
COc1cc(C(=O)c2cnc(-c3c[nH]c4ccccc34)[nH]2)cc(OC)c1OC [SABIZABULIN]	3.2	3.7	3.7	Active	2.8	3.9	5.3	1	Dose-dependent effect	70%	inactive
